Each block holds one molecule with its values, some of them ahead of it.
Tests used:
Calf thymus DNA = assay: Binding affinity against calf-thymus DNA at pH 7.4; format: nucleic-acid assay; settings: Bos taurus
How it was run: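 Fluorimetric competition at pH 7.4, 25 °C. Monomers: 10^-5 M compound with calf thymus DNA (4 µg/mL), titrated with ethidium bromide (ex 546/em 590 nm), Scatchard analysis. Dimers: ethidium dimer (6.4 × 10^-7 M) with DNA (1.6 × 10^-6 M bp) equilibrated 24 h with varied compound (ex 540/em 610 nm); constant fitted from displacement curves with site size n.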

L1210 [1] = assay: In vitro cellular toxicity against L1210 (mouse leukemia) cells.; format: functional; settings: read-out: ED50 (the source's name)
How it was run: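 Exponentially growing L1210 cells (1 × 10^5/mL) exposed 24 h at 37 °C in RPMI 1640 with 10% fetal calf serum at a range of concentrations. Total cells counted by flow cytometer. Duplicate treated cultures were expressed as % of triplicate untreated controls. ED50 came from linear regression of residual % versus log concentration.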

Mus musculus [2] = assay: In vivo change in mean survival time in L1210 (mouse leukemia) inoculated mice.; format: functional
How it was run: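 DBA2 mice given 10^5 L1210 cells ip; 24 h later single ip dose of drug, controls given same volume of solvent; 20–30 animals/group. Deaths recorded daily; survivors beyond 45 days counted cured. Value is treated mean survival time over control mean survival time ×100 (T/C %).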

L1210 [3] = assay: In vivo antitumor activity in L1210 (mouse leukemia) inoculated mice (optimal dose).; format: functional
How it was run: (§1)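 DBA2 mice (20–30/group) received 10^5 L1210 cells ip. Compound was given ip 24 h later; controls received solvent vehicle. Deaths were recorded daily, and survivors beyond 45 days were counted as cured. T/C% = treated/control mean survival time × 100. MTD was the highest dose causing no deaths; OD was the optimal dose.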

L1210 [4] = assay: (§2) In vivo maximum tolerate dose in L1210 (mouse leukemia) inoculated mice.; format: functional
How it was run: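 L1210-bearing DBA2 mice (10^5 cells ip), drug given ip 24 h after inoculation. Acute toxicity by usual procedure; MTD taken as highest dose administered without causing animal death, in mg/kg.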

L1210 [5] = assay: In vitro inhibition of L1210 (mouse leukemia) cell cloning efficiency.; format: functional
How it was run: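 After 24 h drug exposure, L1210 cells were diluted to 250 and 500 cells/mL and plated in Noble agar. Plates were held 14 days at 37 °C in 5% CO2, and colonies >0.2 mm were counted. Triplicates were run per concentration. CE37, the concentration reducing cloning efficiency to 0.37, came from dose–response curves.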

Mus musculus [6] = assay: In vivo change in mean survival time in L1210 (mouse leukemia) inoculated mice (Not significant).; format: functional, organism-based; how it was run: as §1
L1210 [7] = assay: as §2; format: functional; how it was run: as §1; remark: listed apart in the source

K (Calf thymus DNA): 100000 M⁻¹
Compound: COc1ccc2[nH]c3cc(C)c4ccc(NCCN5CCCCC5)cc4c3c2c1
EC50 (L1210 [1]): 2.24 µM

Compound: COc1ccc2[nH]c3ccc4cc(NCCN5CCC(C6CCN(CCNc7ccc8c(ccc9[nH]c%10ccc(OC)cc%10c98)c7)CC6)CC5)ccc4c3c2c1.Cl.Cl
K (Calf thymus DNA): 3e+06 M⁻¹
T/C (Mus musculus [2]): 130%
OD (L1210 [3]): 20 mg/kg
MTD (L1210 [4]): 100 mg/kg

Compound: COc1ccc2c(c1)c1c3cc(NCCN4CCC(C5CCN(CCNc6ccc7ccc8c(c7c6)c6cc(OC)ccc6n8C)CC5)CC4)ccc3ccc1n2C.Cl.Cl
K (Calf thymus DNA): 2e+07 M⁻¹
EC50 (L1210 [1]): 0.36 µM
T/C (Mus musculus [2]): 178%
CE37 (L1210 [5]): 0.006 µM
OD (L1210 [3]): 2.5 mg/kg
MTD (L1210 [4]): 10 mg/kg

Compound: COc1ccc2[nH]c3ccc4ccc(NCCN5CCCCC5)cc4c3c2c1.Cl
T/C (Mus musculus [6]): Not significant
K (Calf thymus DNA): 540000 M⁻¹
EC50 (L1210 [1]): 0.25 µM
CE37 (L1210 [5]): 0.14 µM
OD (L1210 [3]): 5 mg/kg
MTD (L1210 [4]): 10 mg/kg

K (Calf thymus DNA): 1e+08 M⁻¹
Compound: COc1ccc2c(c1)c1c3cc(NCCN4CCC(C5CCN(CCNc6ccc7cc(C)c8c(c7c6)c6cc(OC)ccc6n8C)CC5)CC4)ccc3cc(C)c1n2C.Cl.Cl
EC50 (L1210 [1]): 3.27 µM
CE37 (L1210 [5]): 10.9 µM

Compound: CNc1ccc2cc(C)c3[nH]c4ccc(OC)cc4c3c2c1.I
K (Calf thymus DNA): 180000 M⁻¹
EC50 (L1210 [1]): 0.06 µM
T/C (Mus musculus [2]): 125%
CE37 (L1210 [5]): 0.03 µM
Dose (L1210 [7]): 50 mg/kg
Optimal dose (L1210 [3]): 25 mg/kg

Compound: CNc1ccc2ccc3c(c2c1)c1cc(OC)ccc1n3C.I
K (Calf thymus DNA): 700000 M⁻¹
EC50 (L1210 [1]): 0.22 µM
T/C (Mus musculus [2]): 122%
CE37 (L1210 [5]): 0.74 µM
OD (L1210 [3]): 17 mg/kg
MTD (L1210 [4]): 25 mg/kg

Compound: CNc1ccc2c(ccc3[nH]c4ccc(OC)cc4c32)c1.I
T/C (Mus musculus [6]): Not significant
K (Calf thymus DNA): 200000 M⁻¹
EC50 (L1210 [1]): > 2.5 µM
OD (L1210 [3]): 25 mg/kg
MTD (L1210 [4]): 50 mg/kg

Compound: COc1ccc2[nH]c3ccc4ccc(NCCN5CCC(C6CCN(CCNc7ccc8ccc9[nH]c%10ccc(OC)cc%10c9c8c7)CC6)CC5)cc4c3c2c1.CS(=O)(=O)O.CS(=O)(=O)O
K (Calf thymus DNA): 1e+07 M⁻¹
EC50 (L1210 [1]): 0.19 µM
T/C (Mus musculus [2]): 182%
CE37 (L1210 [5]): 0.024 µM
OD (L1210 [3]): 10 mg/kg
MTD (L1210 [4]): 10 mg/kg

K (Calf thymus DNA): 300000 M⁻¹
Compound: CNc1ccc2c(c1)cc(C)c1[nH]c3ccc(OC)cc3c12.I
EC50 (L1210 [1]): 0.3 µM
CE37 (L1210 [5]): 0.15 µM

Compound: CNc1ccc2c(ccc3c2c2cc(OC)ccc2n3C)c1.I
K (Calf thymus DNA): 310000 M⁻¹
EC50 (L1210 [1]): 2.22 µM
T/C (Mus musculus [2]): 115%
OD (L1210 [3]): 75 mg/kg
MTD (L1210 [4]): 150 mg/kg

K (Calf thymus DNA): 61000 M⁻¹
Compound: CNc1cccc2c1cc(C)c1[nH]c3ccc(OC)cc3c12.I
EC50 (L1210 [1]): > 2.5 µM
CE37 (L1210 [5]): >2.5 µM

Compound: COc1ccc2[nH]c3cc(C)c4ccc(NCCN5CCC(C6CCN(CCNc7ccc8c(C)cc9[nH]c%10ccc(OC)cc%10c9c8c7)CC6)CC5)cc4c3c2c1.Cl.Cl
K (Calf thymus DNA): 5e+06 M⁻¹
EC50 (L1210 [1]): > 1 µM
T/C (Mus musculus [2]): 120%
CE37 (L1210 [5]): 0.42 µM
OD (L1210 [3]): 2 mg/kg
MTD (L1210 [4]): 6 mg/kg

K (Calf thymus DNA): 60000 M⁻¹
Compound: CNc1ccc2c(C)cc3[nH]c4ccc(OC)cc4c3c2c1.I
EC50 (L1210 [1]): > 2.5 µM
CE37 (L1210 [5]): 3.71 µM

K (Calf thymus DNA): 1e+07 M⁻¹
Compound: COc1ccc2[nH]c3c(C)cc4cc(NCCN5CCC(C6CCN(CCNc7ccc8c(c7)cc(C)c7[nH]c9ccc(OC)cc9c78)CC6)CC5)ccc4c3c2c1.Cl.Cl
EC50 (L1210 [1]): > 1 µM
CE37 (L1210 [5]): 0.6 µM

Compound: COc1ccc2c(c1)c1c3cc(NCCN4CCCCC4)ccc3cc(C)c1n2C.Cl
T/C (Mus musculus [6]): Not significant
K (Calf thymus DNA): 610000 M⁻¹
EC50 (L1210 [1]): 0.44 µM
OD (L1210 [3]): 10 mg/kg
MTD (L1210 [4]): 10 mg/kg

Compound: COc1ccc2[nH]c3c(C)cc4ccc(NCCN5CCCCC5)cc4c3c2c1.Cl
K (Calf thymus DNA): 930000 M⁻¹
EC50 (L1210 [1]): 0.11 µM
T/C (Mus musculus [2]): 123%
CE37 (L1210 [5]): 0.1 µM
OD (L1210 [3]): 5 mg/kg
MTD (L1210 [4]): 23 mg/kg

Compound: COc1ccc2c(c1)c1c3cc(NCCN4CCCCC4)ccc3ccc1n2C.Cl
T/C (Mus musculus [6]): Not significant
K (Calf thymus DNA): 1.2e+06 M⁻¹
EC50 (L1210 [1]): 0.67 µM
CE37 (L1210 [5]): 3.36 µM
OD (L1210 [3]): 5 mg/kg
MTD (L1210 [4]): 10 mg/kg

Compound: COc1ccc2[nH]c3c(C)cc4ccc(NCCN5CCC(C6CCN(CCNc7ccc8cc(C)c9[nH]c%10ccc(OC)cc%10c9c8c7)CC6)CC5)cc4c3c2c1.Cl.Cl
K (Calf thymus DNA): 5e+08 M⁻¹
EC50 (L1210 [1]): 0.37 µM
T/C (Mus musculus [2]): 172%
CE37 (L1210 [5]): 0.01 µM
MTD (L1210 [4]): 11 mg/kg

Compound: CNc1ccc2ccc3[nH]c4ccc(OC)cc4c3c2c1.I
T/C (Mus musculus [6]): Not significant
K (Calf thymus DNA): 290000 M⁻¹
EC50 (L1210 [1]): 0.95 µM
CE37 (L1210 [5]): 0.77 µM
OD (L1210 [3]): 25 mg/kg
MTD (L1210 [4]): 50 mg/kg

K (Calf thymus DNA): 1e+06 M⁻¹
Compound: CNc1ccc2cc(C)c3c(c2c1)c1cc(OC)ccc1n3C.I
EC50 (L1210 [1]): 0.22 µM
CE37 (L1210 [5]): 0.6 µM

K (Calf thymus DNA): 40000 M⁻¹
Compound: CNc1cccc2c1ccc1[nH]c3ccc(OC)cc3c12.I
EC50 (L1210 [1]): 19.2 µM
CE37 (L1210 [5]): >2.5 µM

Compound: COc1ccc2c(c1)c1c3ccc(NCCN4CCC(C5CCN(CCNc6ccc7c(ccc8c7c7cc(OC)ccc7n8C)c6)CC5)CC4)cc3ccc1n2C.Cl.Cl
T/C (Mus musculus [6]): Not significant
K (Calf thymus DNA): 6e+06 M⁻¹
CE37 (L1210 [5]): 3.93 µM
OD (L1210 [3]): 7.5 mg/kg
MTD (L1210 [4]): 15 mg/kg

Source: ChEMBL document CHEMBL1123643, “Modulation of the antitumor activity by methyl substitutions in the series of 7H-pyridocarbazole monomers and dimers” (1987)
